# Test results: ChEMBL document CHEMBL1142321, “Selection of a respiratory syncytial virus fusion inhibitor clinical candidate. 2. Discovery of a morpholinopropylaminobenzimidazole derivative (TMC353121)” (J Med Chem, 2008)
# What was measured:
# [1] = test system: Respiratory syncytial virus; experiment: Inhibition of RSV by MTT assay; type: functional, organism-based; details: human respiratory syncytial virus
# How it was run: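 HeLaM epithelial-like cells infected with RSV with or without a range of compound concentrations; viability read by MTT after 1 week incubation. OD measured spectrophotometrically and pEC50 derived. Virus, cell and cytotoxicity controls on every plate, reference compounds in every test; runs failing control criteria rejected.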
# [2] = Cytotoxicity against human HeLaM cells by MTT assay; type: functional, M-HeLa
# [3] = Half life in Sprague-Dawley rat lung; type: ADME, organism-based
half-life [3],Compound,EC50 [1],pCC50 [2]
,Cc1cc(C)cc(NCc2ccc3nc(NCC(O)CO)n(Cc4nc(C)ccc4O)c3c2)c1 (configuration not stated),31.6 nM,4.3
,Cc1cc(C)cc(NCc2ccc3nc(NC4CCN(C)CC4)n(Cc4nc(C)ccc4O)c3c2)c1,2.51 nM,4.3
,Cc1cccc(C(=O)Nc2ccc3nc(NC4CCN(C)CC4)n(Cc4nc(C)ccc4O)c3c2)c1,63.1 nM,4.3
,Cc1ccc(O)c(Cn2c(NC3CCN(C)CC3)nc3ccc(CNc4ccccc4)cc32)n1,15.8 nM,4.5
,Cc1cccc(NCc2ccc3nc(NC4CCN(C)CC4)n(Cc4nc(C)ccc4O)c3c2)c1,5.01 nM,4.7
,Cc1ccc(O)c(Cn2c(NCCCN3CCOCC3)nc3ccc(CN(CCO)c4ccccc4)cc32)n1,3.16 nM,4.3
,Cc1cc(C)cc(N(CCO)Cc2ccc3nc(NC4CCN(C)CC4)n(Cc4nc(C)ccc4O)c3c2)c1,0.398 nM,4.4
19.6 h,Cc1cc(C)cc(N(CCO)Cc2ccc3nc(NCCCN4CCOCC4)n(Cc4nc(C)ccc4O)c3c2)c1,0.501 nM,4.4
67.7 h,Cc1cccc(NCc2ccc3nc(NC4CCN(CCO)CC4)n(Cc4nc(C)ccc4O)c3c2)c1,1.58 nM,4.4
,Cc1cccc(N(CCO)Cc2ccc3nc(NCCCN4CCOCC4)n(Cc4nc(C)ccc4O)c3c2)c1,0.501 nM,5
,Cc1ccc(O)c(Cn2c(NCCCN3CCOCC3)nc3ccc(CNc4ccccc4CCCO)cc32)n1,0.251 nM,4.9
,Cc1cccc(/C=C/c2ccc3nc(NC4CCN(C)CC4)n(Cc4nc(C)ccc4O)c3c2)c1,501 nM,5.6
,Cc1cccc(CCc2ccc3nc(NC4CCN(CCN)CC4)n(Cc4nc(C)ccc4O)c3c2)c1,1 nM,4.9
,Cc1ccc(O)c(Cn2c(NC3CCN(CC(N)C(C)C)CC3)nc3c(C)ccnc32)n1 (configuration not stated),0.1 nM,4.3
,CCCCNc1nc2ccc(CNc3cc(C)cc(C)c3)cc2n1Cc1nc(C)ccc1O,> 100000 nM,5.1
